Compound activity from PubChem.
A selection: hits, their analogues and other compounds. The true share with any hit is near 3.5%.
Wnt bcat act: Wnt/beta-catenin pathway activators, primary screen, cell-based, plate reader, single point | hit rate 1.2% among 300,000 | Wnt/beta-catenin reporter cell assay, activator | activation, % at 9.35 µM; in the data active means activation above about 30%, passing the limit was not always enough; inconclusive means no clear call, values can overlap the other calls;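 further: 0% = neutral control wells and 100% = positive control wells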
ERAP1 inh: human ERAP1 aminopeptidase inhibitors, primary screen, biochemical, single point, plate reader | recombinant ERAP1, Leu-AMC fluorescence, 60 min | inhibition, % at 10.7 µM | hit rate 0.15% among 340,000;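 active means mean replicate inhibition of at least 30%, or all replicates individually reaching that 30% level; inactive means mean below 30% and not every replicate reaching it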;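 further: 0% = neutral control wells and 100% = L-leucinethiol positive control wells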
Target sequence (Q9NZ08 whole entry, looked up): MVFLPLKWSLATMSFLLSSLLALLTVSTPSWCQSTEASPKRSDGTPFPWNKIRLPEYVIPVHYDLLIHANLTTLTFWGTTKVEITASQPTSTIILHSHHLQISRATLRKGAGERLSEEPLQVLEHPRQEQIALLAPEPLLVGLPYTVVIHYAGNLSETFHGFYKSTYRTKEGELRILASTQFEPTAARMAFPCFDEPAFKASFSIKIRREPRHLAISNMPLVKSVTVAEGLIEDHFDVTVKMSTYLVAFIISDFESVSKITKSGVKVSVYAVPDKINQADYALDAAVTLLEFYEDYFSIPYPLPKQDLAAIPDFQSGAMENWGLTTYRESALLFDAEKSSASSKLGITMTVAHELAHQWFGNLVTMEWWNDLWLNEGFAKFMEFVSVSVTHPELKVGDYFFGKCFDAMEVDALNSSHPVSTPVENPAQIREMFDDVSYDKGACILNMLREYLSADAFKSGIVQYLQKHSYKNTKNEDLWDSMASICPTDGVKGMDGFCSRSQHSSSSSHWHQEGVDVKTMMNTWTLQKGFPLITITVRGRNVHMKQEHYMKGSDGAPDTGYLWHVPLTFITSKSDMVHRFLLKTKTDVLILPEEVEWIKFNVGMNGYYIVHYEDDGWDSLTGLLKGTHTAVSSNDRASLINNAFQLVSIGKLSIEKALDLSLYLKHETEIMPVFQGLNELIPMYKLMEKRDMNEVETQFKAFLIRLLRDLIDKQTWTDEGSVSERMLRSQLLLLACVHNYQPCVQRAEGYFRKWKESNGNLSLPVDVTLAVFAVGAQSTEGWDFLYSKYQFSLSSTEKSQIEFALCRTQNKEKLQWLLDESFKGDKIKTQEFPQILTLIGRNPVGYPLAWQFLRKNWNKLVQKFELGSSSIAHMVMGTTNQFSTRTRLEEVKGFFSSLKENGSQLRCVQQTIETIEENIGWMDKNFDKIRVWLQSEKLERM
esBAF inh: Bmi1 luciferase reporter increase in mESCs, primary screen, esBAF inhibitor project, mouse ES cells, Bmi1 luciferase knock-in, single point. AID 602393, 2012. reporter increase, % at 12.5 µM. 24 h; 100% = twice the neutral-well signal. hit rate 2% among 350,000; in the data active means activation above about 40%; inconclusive means no clear call, values can overlap the other calls;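 further: 0% = median of the plate's neutral control wells and 100% = double that signal; a rise in the Bmi1 reporter signal indicates esBAF inhibition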
Cneo AK release: Cryptococcus neoformans cell lysis inducers, primary screen, AK release luminescence, single concentration; C. neoformans lysis, adenylate kinase release luminescence, 4 h; normalised: neutral wells 0, clomiphene wells 100; lysis activity, % at 15 µM; hit rate 0.2% among 360,000; AID 651654, 2012;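 active means mean lysis activity across replicates of at least 80%, whatever share of replicates individually reach that level; inactive means mean lysis activity below 80%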
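Assay system: log-phase C. neoformans yeast / Quantity: yeast cell density of 5 × 10^6 cells/mL / Medium: fresh YPD growth medium / Compound: single dose / Timing: static 4 h at 37 °C with compound, 1 h detection / Measured by: adenylate kinase release luminescence / Read-out: lysis from increased AK signal / Benchmarks: Clomiphene as positive lysis control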
MITF act: activators of MITF-driven TRPM1 promoter reporter, primary screen, cell-based, SK-MEL-5, luciferase, single point | SK-MEL-5 TRPM1-promoter luciferase, 24 h; % of positive control, neutral wells = 0 | AID 588334, 2011 | activation, % at 12.5 µM | hit rate 0.75% among 300,000;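 active means mean activation of at least 80% with every replicate also reaching 80%; inconclusive means mean reaches 80% but some replicate falls short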;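 further: 0% = neutral control wells and 100% = parthenolide positive control wells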
Env fusion inh: inhibitors of HIV-1 Env-driven cell-cell fusion, primary screen, HeLa-JRFL effector, CEM21 target cells, luciferase; inhibition, % at 12.3 µM; hit rate 1.1% among 360,000;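 active means mean replicate inhibition score of at least 50 and every replicate individually at or above 50; inconclusive means only one of the two criteria met; inactive means mean below 50 and not all replicates reaching 50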;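 further: 0% = plate neutral controls and 100% = maraviroc near 300 nM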
* marks the source's active call; other numbers are inactive results; ? = inconclusive; . = no result given; [ ] = dose if it differs, or a comment.

SMILES	Wnt bcat act	ERAP1 inh	esBAF inh	Cneo AK release	MITF act	Env fusion inh
COc1ccc(-c2ccc([C@H]3[C@@H](CO)N4C(=O)CNC[C@@H]34)cc2)cc1	.	-1	.	.	.	.
COc1ccc(/C=C/C(=O)O/N=C(\N)c2ccccc2)cc1OC	46*	2	.	-7	40	.
c1ccc(-c2nc3ccccc3[nH]2)nc1	20	13	19	-4	64	-5
C[C@H]1CN([C@@H](C)CO)C(=O)c2cc(NC(=O)Nc3ccccc3)ccc2O[C@@H]1CN(C)C	.	-2	-2	-2	.	11[16.7 µM]
COCCOc1ccc(C(F)(F)F)cc1Nc1nc2ccccc2o1	.	.	62*	0	70	.
COc1ccc(OC)c2c1C(=O)C(Cl)=C(Cl)C2=O	-13	.	.	2	.	94*
Cn1cc(Br)c(C(=O)N/N=C/c2cc3c(cc2Cl)OCO3)n1	28	-2	47*	0	89*	-27
C[C@H](CO)N1C[C@H](C)[C@H](CN(C)C)Oc2c(NC(=O)Nc3cccc4ccccc34)cccc2C1=O	.	-1	.	.	.	.
CCOc1ccc(-c2nnc(-c3ccccc3)n2-c2ccccc2)cc1	59*	.	24	-1	.	-77
CCCn1cc(SCC(=O)Nc2cc(C)on2)c2ccccc21	-1	-3	-5	4	-7	21
O=C(Nc1ccccc1)c1cccc2c(-c3cccnc3)coc12	-1	6	55*	-10	.	3
CCOC(=O)c1ccc(NC(=O)c2cnccn2)cc1	28	.	-11	-2	119*	-96
Cc1cc(/C=C2/NC(=O)N(c3ccccc3)C2=O)c(C)n1-c1cccnc1	37*	8	71*	-3	50	-47
C/C(=N\NC(=O)c1ccncc1)c1cccc(NC(=O)c2ccc(C(C)(C)C)cc2)c1	35*	0	38	-5	37	-383
CC(C)NC(=O)N(C)C[C@H]1OCCCC[C@H](C)Oc2ccc(NS(=O)(=O)c3cn(C)cn3)cc2C(=O)N([C@@H](C)CO)C[C@H]1C	.	4	1	-8	.	16[16.7 µM]
CC(C)C#Cc1ccc([C@H]2[C@@H](CO)N3C(=O)CN(C(=O)NC4CCCCC4)C[C@@H]23)cc1	.	0	.	.	.	.
COc1cc(/C=N/Nc2ccc(C(F)(F)F)cn2)ccc1O	31*	-1	.	.	10	-16
O=C(O)C(=O)Nc1nc(-c2ccc3c(c2)OCCO3)cs1	6	3	18	-4	0	-13
COc1ccc(CN(C)C[C@H]2Oc3ccc(NC(=O)CCN4CCOCC4)cc3CC(=O)N([C@H](C)CO)C[C@@H]2C)cc1	.	0	.	.	.	.
CC(=O)c1sc(NCc2ccc(C)cc2)nc1C	19	-1	53*	-1	?	-15
C[C@@H]1CN([C@H](C)CO)C(=O)c2ccccc2-c2ccccc2CO[C@@H]1CN(C)C(=O)Nc1ccc(-c2ccccc2)cc1	.	-2	.	.	.	.
CO[C@@H]1CN(C)C(=O)c2ccc(NS(=O)(=O)c3ccc(F)cc3)cc2OC[C@@H](C)N(C(=O)NC(C)C)C[C@H]1C	.	0	4	-5	.	.
O=C1c2ccccc2C(=O)N1CCSc1ccccc1	.	.	50*	-7	.	.
CCC(=O)Nc1cc(NC(=O)CSc2ncc(-c3ccc(F)cc3)n2Cc2ccco2)ccc1C	38*	.	.	3	78	-245
Cc1ccc2c(c1)N=C(c1ccc(Cl)cc1)CO2	11	.	49*	-1	72	.
SMILES	Wnt bcat act	ERAP1 inh	esBAF inh	Cneo AK release	MITF act	Env fusion inh
O=C(Nc1ccccc1)[C@@H]1[C@@H](CO)[C@@H]2Cn3c(cccc3=O)[C@H]1N2Cc1ccncc1	.	2	3	5	.	.
O=C(CSc1ccc(-c2ccc3c(c2)OCO3)nn1)Nc1nccs1	0	-1	15	.	-4	17
C[C@@H]1CN([C@H](C)CO)C(=O)c2cc(NS(=O)(=O)c3ccc(F)cc3)ccc2O[C@@H]1CN(C)C	.	-4	0	-4	.	.
Clc1ccccc1CSc1nc2ccncc2[nH]1	39*	4	?	-2	67	-6
O=C(C[C@@H]1C=C[C@@H](NC(=O)c2cccc(F)c2)[C@H](CO)O1)NCCN1CCCC1	.	2	-5	95*	.	-1[16.7 µM]
COc1cccc(CNC(=O)C[C@H]2CC[C@@H](NC(=O)C3CC3)[C@H](CO)O2)c1	.	1	-2	-1	.	5[16.7 µM]
O=C(C[C@H]1C=C[C@H](NS(=O)(=O)c2ccc(F)cc2)[C@H](CO)O1)N1CCC(Cc2ccccc2)CC1	.	-4	4	60	.	5[16.7 µM]
Cc1cc(N/C=C/C(=O)c2cccs2)ccc1F	11	3	69*	-2	24	-153
Clc1ccccc1OCCn1nnc2ccccc21	19	4	63*	3	81*	-58
C/C(=N\NC(=O)c1cc2c(s1)CCC(C)C2)c1ccc[nH]1 (centres undefined)	?	-1	28	-1	104*	-48
Cn1c(SCc2ccc(F)cc2)nnc1-c1cccs1	22	3	.	.	86*	.
C[C@H]1CN([C@@H](C)CO)C(=O)c2c(c3ccccc3n2C)-c2ccccc2CO[C@H]1CN(C)C(=O)CCC(F)(F)F	.	1	-1	-3	.	63*[16.7 µM]
